# Measured values as given in ChEMBL document CHEMBL4033790, “Design and Synthesis of Novel Deuterated Ligands Functionally Selective for the γ-Aminobutyric Acid Type A Receptor (GABAAR) α6 Subtype with Improved Metabolic Stability and Enhanced Bioavailability” (J Med Chem, 2018).
# Activity calls are given as the source filed them. The calls are words filed in the database; no cut-off is given here.
# Tests used:
# [1] = Drug metabolism in human liver microsomes assessed as CYP450 mediated-O-demethylated 7-hydroxy-2-[4-(trideuteriomethoxy)phenyl]-5H-pyrazolo[4,3-c]quinolin-3-one metabolite formation after 60 mins by LC-MS analysis; assay type: ADME; conditions: 1 h
# Procedure, shortened: (§1)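 The 60-min samples from the human or mouse liver microsome incubations (10 µM compound, 0.5 mg/mL protein, NADPH regenerating system, 37 °C, pH 7.4) were run on LC-MS in SIM mode with dual ESI/APCI ionization. The method was calibrated to each component's retention time and mass, and the peak intensities of the parent and O-demethylated metabolites were measured.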
# [2] = Drug metabolism in human liver microsomes assessed as CYP450 mediated-O-demethylated 7-hydroxy-2-(4-hydroxyphenyl)-2H-pyrazolo[4,3-c]quinolin-3(5H)-one metabolite formation after 60 mins by LC-MS analysis; assay type: ADME; conditions: 1 h; procedure, shortened: as §1
# [3] = Drug metabolism in mouse liver microsomes assessed as CYP450 mediated-O-demethylated 2-(4-hydroxyphenyl)-7-methoxy-2H-pyrazolo[4,3-c]quinolin-3(5H)-one metabolite formation after 60 mins by LC-MS analysis; assay type: ADME; conditions: 1 h; procedure, shortened: as §1
# [4] = Drug metabolism in mouse liver microsomes assessed as CYP450 mediated-O-demethylated 7-hydroxy-2-(4-hydroxyphenyl)-2H-pyrazolo[4,3-c]quinolin-3(5H)-one metabolite formation after 60 mins by LC-MS analysis; assay type: ADME; conditions: 1 h; procedure, shortened: as §1
# Rattus norvegicus [5] = assay: Toxicity in Wistar rat assessed as total distance traveled at 10 mg/kg, ip administered for 45 mins measured for 5 min by elevated plus maze method (reference value: 6.71 +/- 0.56 meter); assay type: organism-based; conditions: in vivo
# Rattus norvegicus [6] = assay: Toxicity in Wistar rat assessed as open arm entries at 10 mg/kg, ip administered for 45 mins measured for 5 min by elevated plus maze apparatus method (reference value: 23.07 +/- 5.47%); assay type: organism-based; conditions: in vivo
# Rattus norvegicus [7] = assay: Toxicity in Wistar rat assessed as peripheral ring distance at 10 mg/kg, ip administered for 45 mins by cued water-maze method (reference value: 67.44 +/- 4.60%); assay type: organism-based; conditions: in vivo, 0.75 h
# Rattus norvegicus [8] = assay: Toxicity in Wistar rat assessed as total distance traveled at 10 mg/kg, ip administered for 45 mins by cued water-maze method (reference value: 8.04 +/- 1.16 meter); assay type: organism-based; conditions: in vivo, 0.75 h
# Rattus norvegicus [9] = assay: Toxicity in Wistar rat assessed as average swim speed at 10 mg/kg, ip administered for 45 mins by cued water-maze apparatus method (reference value: 0.21 +/- 0.01 meter/s); assay type: organism-based; conditions: in vivo, 0.75 h
# Rattus norvegicus [10] = assay: Hyperlocomotor activity in Wistar rat assessed as total distance travelled at 10 mg/kg, ip after 60 mins; assay type: ADME, organism-based; conditions: in vivo, 1 h
# Brain = assay: Fraction unbound in Wistar rat brain at 10 mg/kg, ip administered as single dose measured at 5 to 720 mins post dose by HPLC-MS/MS analysis; assay type: ADME, organism-based; conditions: in vivo
# Procedure, shortened: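 Free fraction in rat plasma and brain tissue was measured in vitro by rapid equilibrium dialysis. Exposure came from male Wistar rats (250-350 g) given a single 10 mg/kg IP dose, as a 5 mg/ml suspension in 85% water, 14% propylene glycol and 1% Tween 80. Three rats per time point (5–720 min); brain analysed by HPLC-MS/MS after solid-phase extraction.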
# Liver = assay: Half life in human liver microsomes at 10 uM by LC-MS/MS analysis; assay type: ADME, microsome
# Procedure, shortened: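 Compound at 10 μM final was preincubated 5 min at 37 °C with NADPH regenerating system in phosphate buffer, pH 7.4. Human or mouse liver microsomes (0.5 mg/mL protein) were added to start the reaction. Samples were taken at 0 (no microsomes) and 10–60 min and measured by LC-MS/MS against an internal standard. Half-life = 0.693/k, with k the slope of ln peak-area ratio versus time. Three experiments, each in duplicate.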
# [11] = Aqueous solubility of the compound in DI water at pH 7 after 2 hrs by LC-MS analysis; assay type: physicochemical; conditions: buffer, pH 7, 2 h
# Procedure, shortened: (§2)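 10 mg compound dissolved in 2 mL DMAC; 10 μL of this added to 2 mL DI water (pH 7, sonicated) or 2 mL 0.01 M aq HCl (pH 2), held 2 h at 37 °C. Filtered through 0.45 micron filter, then quantified by LC-MS in SIM mode against calibration curves of standards in DMAC (n = 5); n=3.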
# [12] = Solubility of the compound in 0.01M HCl at pH 2 after 2 hrs by LC-MS analysis; assay type: physicochemical; conditions: buffer, pH 2, 2 h; procedure, shortened: as §2
# [13] = molecular target: GABA-A receptor; alpha-1/beta-3/gamma-2 (Homo sapiens) (UniProt P14867+P18507+P28472); assay: Positive allosteric modulation of GABA-A receptor alpha1beta3gamma2 (unknown origin) expressed in Xenopus laevis oocytes assessed as potentiation of EC3 GABA induced currents up to 1 uM at -60 mV holding potential by electrophysiological method relative to GABA; assay type: cell-based
# Procedure, shortened: (§3)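 Stage 5–6 defolliculated Xenopus oocytes were injected with 2.5 ng total mRNA per oocyte: α1, α2, α3 or α5 with β3 and γ2 at 1:1:5, and α4 or α6 with β3 and γ2 at 3:1:5. Oocytes were kept ≥36 h at 18 °C in NDE medium before recording. Compounds were co-applied with GABA titrated to EC3-5 for each oocyte. Curves were fitted with the Hill equation; mean ± SEM from ≥3 oocytes across two batches.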
# [14] = molecular target: GABA A receptor alpha-4/beta-3/gamma-2 (Homo sapiens) (UniProt P18507+P28472+P48169); assay: Positive allosteric modulation of GABA-A receptor alpha4beta3gamma2 (unknown origin) expressed in Xenopus laevis oocytes assessed as potentiation of EC3 GABA induced currents up to 1 uM at -60 mV holding potential by electrophysiological method relative to GABA; assay type: cell-based; procedure, shortened: as §3
# [15] = molecular target: GABA-A receptor; alpha-5/beta-3/gamma-2 (Homo sapiens) (UniProt P18507+P28472+P31644); assay: Positive allosteric modulation of GABA-A receptor alpha5beta3gamma2 (unknown origin) expressed in Xenopus laevis oocytes assessed as potentiation of EC3 GABA induced currents up to 1 uM at -60 mV holding potential by electrophysiological method relative to GABA; assay type: cell-based; procedure, shortened: as §3
# [16] = molecular target: D(1B) dopamine receptor (Homo sapiens) (UniProt P21918); assay: Displacement of [3H]-[…] from human recombinant dopamine D5 receptor expressed in HEK293 cells at 10 uM after 60 to 90 mins by scintillation counting; assay type: cell-based
# D(1B) dopamine receptor (Homo sapiens), sequence (P21918 whole entry): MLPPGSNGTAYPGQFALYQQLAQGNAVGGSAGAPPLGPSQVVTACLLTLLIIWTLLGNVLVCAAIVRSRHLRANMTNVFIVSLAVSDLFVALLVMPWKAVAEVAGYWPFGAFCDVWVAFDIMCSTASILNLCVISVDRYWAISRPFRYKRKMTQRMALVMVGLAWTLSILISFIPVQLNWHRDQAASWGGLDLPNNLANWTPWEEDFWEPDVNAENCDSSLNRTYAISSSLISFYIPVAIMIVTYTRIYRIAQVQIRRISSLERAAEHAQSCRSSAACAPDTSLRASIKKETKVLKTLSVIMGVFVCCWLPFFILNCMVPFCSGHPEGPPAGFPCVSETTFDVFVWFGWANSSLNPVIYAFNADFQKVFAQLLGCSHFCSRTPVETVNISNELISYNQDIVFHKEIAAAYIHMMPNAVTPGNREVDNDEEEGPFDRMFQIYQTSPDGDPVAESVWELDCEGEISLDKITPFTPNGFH
# Procedure, shortened: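 Primary single-concentration radioligand displacement screen run by the NIMH Psychoactive Drug Screening Program across a 46-target panel that includes hERG. The read-out is percent inhibition of specific radioligand binding. Any compound displacing more than 50% of radioligand went on to secondary binding assays to determine Ki.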
SMILES,Drug metabolism [1],Drug metabolism [2],Drug metabolism [3],Drug metabolism [4],Activity (Rattus norvegicus [5]) [m],Activity (Rattus norvegicus [6]) [%],Activity (Rattus norvegicus [7]) [%],Activity (Rattus norvegicus [8]) [m],Activity (Rattus norvegicus [9]) [meter/s],Activity (Rattus norvegicus [10]),Fu (Brain),t1/2 (Liver) [h],solubility [11] [µM],solubility [12] [µM],Activity [13] [%],Activity [14] [%],Activity [15] [%],inhibition [16]
[2H]C([2H])([2H])Oc1ccc(-n2nc3c4ccc(OC)cc4[nH]cc-3c2=O)cc1,Metabolite_Detected,Metabolite_Detected,Metabolite_Detected,Metabolite_Detected,5.84,22.36,67.2,11.01,0.2,Toxic,0.194,–,–,–,–,–,–,–
COc1ccc(-n2nc3c4ccc(OC)cc4[nH]cc-3c2=O)cc1,–,–,–,–,–,–,–,–,–,–,–,3.6,24.3,27.8,< 0,< 0,< 0,Active
